The source made the active and inactive calls. The calls are words filed in the database; no cut-off is given here. Bounds are passed on as bounds.

What all share (assay type): functional
The test system of one assay is Staphylococcus aureus. In words: Antibacterial activity against Staphylococcus aureus MTCC 96 assessed as bacterial growth inhibition by microdilution method. The essentials:
(§1)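 Broth microdilution against Gram-positive and Gram-negative strains. The endpoint is the minimal inhibitory concentration, in µg/ml.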

Another assay has as its system Bacillus subtilis. Put plainly: Antibacterial activity against Bacillus subtilis MTCC 441 assessed as bacterial growth inhibition by microdilution method. The essentials: as §1
(In general: Dilution methods test growth across graded concentrations, often in twofold steps.)

For a further assay, the system named is Pseudomonas aeruginosa. In words: Antibacterial activity against Pseudomonas aeruginosa MTCC 424 assessed as bacterial growth inhibition by microdilution method. The gist of the method:
as §1

In another assay the test system is Escherichia coli. Put plainly: Antibacterial activity against Escherichia coli MTCC 443 assessed as bacterial growth inhibition by microdilution method. The gist of the method:
as §1

The subject of assay [1] is Aspergillus niger. Put plainly: Antifungal activity against Aspergillus niger MTCC 404 assessed as zone of inhibition at 15.9 uM incubated for 2 days by cross streak plate method. The settings on record: MTCC 404, 48 h, time 2 day, read-out: IZ. The essentials: (§2)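 Fungal strain (A. niger MTCC 404 or S. cerevisiae MTCC 1344) was incubated with the compound for 2 days at 37 °C. Growth inhibition was then assessed by the cross streak plate method.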

Assay [2] relates to Aspergillus niger. In words: Antifungal activity against Aspergillus niger MTCC 404 assessed as zone of inhibition at 23.9 uM incubated for 2 days by cross streak plate method. The settings on record: MTCC 404, 48 h, time 2 day, read-out: IZ. The essentials: as §2
Assay [3] has as its system Aspergillus niger. In words: Antifungal activity against Aspergillus niger MTCC 404 assessed as zone of inhibition at 31.8 uM incubated for 2 days by cross streak plate method. The settings on record: MTCC 404, 48 h, time 2 day, read-out: IZ. The gist of the method:
as §2

Assay [4] has as its system Saccharomyces cerevisiae. In words: Antifungal activity against Saccharomyces cerevisiae MTCC 1344 assessed as zone of inhibition at 15.9 uM incubated for 2 days by cross streak plate method. The settings on record: MTCC 1344, 48 h, time 2 day, read-out: IZ. The essentials: as §2
In assay [5] the test system is Saccharomyces cerevisiae. In words: Antifungal activity against Saccharomyces cerevisiae MTCC 1344 assessed as zone of inhibition at 23.9 uM incubated for 2 days by cross streak plate method. The settings on record: MTCC 1344, 48 h, time 2 day, read-out: IZ. The gist of the method:
as §2

The subject of assay [6] is Saccharomyces cerevisiae. In words: Antifungal activity against Saccharomyces cerevisiae MTCC 1344 assessed as zone of inhibition at 31.8 uM incubated for 2 days by cross streak plate method. The settings on record: MTCC 1344, 48 h, time 2 day, read-out: IZ. The essentials:
as §2

Assay [7] is described as follows: Antioxidant activity assessed as DPPH radical scavenging activity. In general terms: DPPH is a stable violet radical that fades when it is reduced.
For assay [8], the system named is Aspergillus niger. In words: Antifungal activity against Aspergillus niger MTCC 404 assessed as zone of inhibition at 17.2 uM incubated for 2 days by cross streak plate method. The settings on record: MTCC 404, 48 h, time 2 day, read-out: IZ. The essentials:
as §2

Assay [9] relates to Aspergillus niger. In words: Antifungal activity against Aspergillus niger MTCC 404 assessed as zone of inhibition at 25.9 uM incubated for 2 days by cross streak plate method. The settings on record: MTCC 404, 48 h, time 2 day, read-out: IZ. The essentials: as §2
For assay [10], the system named is Aspergillus niger. Put plainly: Antifungal activity against Aspergillus niger MTCC 404 assessed as zone of inhibition at 34.5 uM incubated for 2 days by cross streak plate method. As to conditions: MTCC 404, 48 h, time 2 day, read-out: IZ. The essentials:
as §2

Assay [11] has as its system Saccharomyces cerevisiae. In words: Antifungal activity against Saccharomyces cerevisiae MTCC 1344 assessed as zone of inhibition at 17.2 uM incubated for 2 days by cross streak plate method. The settings on record: MTCC 1344, 48 h, time 2 day, read-out: IZ. The essentials:
as §2

Assay [12] relates to Saccharomyces cerevisiae. In words: Antifungal activity against Saccharomyces cerevisiae MTCC 1344 assessed as zone of inhibition at 25.9 uM incubated for 2 days by cross streak plate method. As to conditions: MTCC 1344, 48 h, time 2 day, read-out: IZ. The essentials: as §2
For assay [13], the system named is Saccharomyces cerevisiae. In words: Antifungal activity against Saccharomyces cerevisiae MTCC 1344 assessed as zone of inhibition at 34.5 uM incubated for 2 days by cross streak plate method. As to conditions: MTCC 1344, 48 h, time 2 day, read-out: IZ. The gist of the method:
(§3)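 S. cerevisiae MTCC 1344 cultures were incubated for 2 days at 37 °C and then tested by the cross streak plate method.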

Assay [14] relates to Aspergillus niger. Put plainly: Antifungal activity against Aspergillus niger MTCC 404 assessed as zone of inhibition at 18.3 uM incubated for 2 days by cross streak plate method. The settings on record: MTCC 404, 48 h, time 2 day, read-out: IZ. The essentials:
as §2

Assay [15] has as its system Aspergillus niger. In words: Antifungal activity against Aspergillus niger MTCC 404 assessed as zone of inhibition at 27.5 uM incubated for 2 days by cross streak plate method. The settings on record: MTCC 404, 48 h, time 2 day, read-out: IZ. The essentials: as §2
Assay [16] deals with Aspergillus niger. In words: Antifungal activity against Aspergillus niger MTCC 404 assessed as zone of inhibition at 36.6 uM incubated for 2 days by cross streak plate method. The settings on record: MTCC 404, 48 h, time 2 day, read-out: IZ. The gist of the method:
as §2

In assay [17] the test system is Saccharomyces cerevisiae. In words: Antifungal activity against Saccharomyces cerevisiae MTCC 1344 assessed as zone of inhibition at 18.3 uM incubated for 2 days by cross streak plate method. The settings on record: MTCC 1344, 48 h, time 2 day, read-out: IZ. The gist of the method: as §2
In assay [18] the test system is Saccharomyces cerevisiae. Put plainly: Antifungal activity against Saccharomyces cerevisiae MTCC 1344 assessed as zone of inhibition at 27.5 uM incubated for 2 days by cross streak plate method. The settings on record: MTCC 1344, 48 h, time 2 day, read-out: IZ. The gist of the method:
as §2

Assay [19] concerns Saccharomyces cerevisiae. Put plainly: Antifungal activity against Saccharomyces cerevisiae MTCC 1344 assessed as zone of inhibition at 36.6 uM incubated for 2 days by cross streak plate method. As to conditions: MTCC 1344, 48 h, time 2 day, read-out: IZ. The essentials:
as §3

For `O=C(CSc1nnc(-c2ccccc2OCc2cn(-c3ccccc3)nn2)n1Cc1ccccc1)c1cccc(Cl)c1`, the MIC – broadly, the lowest concentration that inhibits growth of the organism – with Staphylococcus aureus is 8 µg/mL; in the assay on Bacillus subtilis, 4.1 µg/mL; in the assay with Pseudomonas aeruginosa, 7.5 µg/mL; with Escherichia coli, over 40.8 µg/mL. The zone of inhibition at 15.9 µM with Aspergillus niger [1] is 2 mm; in the assay with Saccharomyces cerevisiae [4] it was 1.5 mm. In addition, the zone of inhibition at 23.9 µM in the assay with Aspergillus niger [2] and in the assay with Saccharomyces cerevisiae [5] was 2 mm each time. The zone of inhibition at 31.8 µM in the assay with Aspergillus niger [3] and in the assay with Saccharomyces cerevisiae [6] was 3 mm each time. Besides, in [7], the outcome was inactive.

On to `O=C(Sc1nnc(-c2ccccc2OCc2cn(-c3ccc(Cl)cc3)nn2)n1Cc1ccccc1)c1ccccc1`, for which the MIC in the assay on Staphylococcus aureus came to 4.1 µg/mL; with Bacillus subtilis, 6.5 µg/mL; in the assay with Pseudomonas aeruginosa, 7.3 µg/mL; with Escherichia coli, 6.1 µg/mL. The zone of inhibition at 17.2 µM in the assay with Aspergillus niger [8] came out at 5.3 mm; with Saccharomyces cerevisiae [11] it was 5 mm. The zone of inhibition at 25.9 µM with Aspergillus niger [9] was 6 mm; in the assay on Saccharomyces cerevisiae [12], 7 mm. The zone of inhibition at 34.5 µM was 7.6 mm with Aspergillus niger [10] and 7.4 mm in the assay on Saccharomyces cerevisiae [13]. The result in [7] was inactive.

For `O=C(Sc1nnc(-c2ccccc2OCc2cn(-c3ccccc3)nn2)n1Cc1ccccc1)c1ccccc1`, the MIC in the assay with Staphylococcus aureus was determined as 8.9 µg/mL; with Bacillus subtilis, 4 µg/mL; in the assay with Pseudomonas aeruginosa, 8.7 µg/mL; in the assay with Escherichia coli, 10 µg/mL. Further, the results for the zone of inhibition at 18.3 µM with Aspergillus niger [14] and in the assay on Saccharomyces cerevisiae [17] were 5.5 mm and 6 mm, respectively. The zone of inhibition at 27.5 µM in the assay with Aspergillus niger [15] and with Saccharomyces cerevisiae [18] was 6.8 mm in each case. For the same compound, the figures for the zone of inhibition at 36.6 µM in the assay with Aspergillus niger [16] and in the assay on Saccharomyces cerevisiae [19] were 7 mm and 6.7 mm, respectively. Besides, in [7], the outcome was inactive.

On to `O=C(CSc1nnc(-c2ccccc2OCc2cn(-c3ccccc3)nn2)n1-c1ccccc1)c1ccccc1`, for which the MIC with Staphylococcus aureus was found to be 9.8 µg/mL; in the assay with Bacillus subtilis, 4.9 µg/mL; with Pseudomonas aeruginosa, 9.1 µg/mL; in the assay on Escherichia coli, 9.8 µg/mL. Also, the zone of inhibition at 18.3 µM in the assay with Aspergillus niger [14] was 2.1 mm; in the assay on Saccharomyces cerevisiae [17] it was 1.5 mm. The zone of inhibition at 27.5 µM in the assay with Aspergillus niger [15] was 3 mm; in the assay with Saccharomyces cerevisiae [18] it was 2 mm. For the same compound, the zone of inhibition at 36.6 µM in the assay on Aspergillus niger [16] and in the assay with Saccharomyces cerevisiae [19] was 3 mm throughout. Moreover, the result in assay [7] was inactive.

As to `O=C(CSc1nnc(-c2ccccc2OCc2cn(-c3ccccc3)nn2)n1-c1ccccc1)c1ccc(Cl)cc1`, the MIC in the assay with Staphylococcus aureus is 8.4 µg/mL; in the assay on Bacillus subtilis, 4 µg/mL; with Pseudomonas aeruginosa, 7.9 µg/mL; with Escherichia coli it was over 45.4 µg/mL. Moreover, the zone of inhibition at 17.2 µM amounted to 2.1 mm with Aspergillus niger [8] and 2 mm in the assay on Saccharomyces cerevisiae [11]. Moreover, the zone of inhibition at 25.9 µM in the assay on Aspergillus niger [9] and with Saccharomyces cerevisiae [12] was 3 mm each time. The zone of inhibition at 34.5 µM with Aspergillus niger [10] and in the assay on Saccharomyces cerevisiae [13] was 3 mm each time. The outcome in assay [7] was inactive.

Turning to `CC1(C)S[C@@H]2[C@H](NC(=O)[C@H](N)c3ccccc3)C(=O)N2[C@H]1C(=O)O` [AMPICILLIN], the MIC was determined as 10 µg/mL in the assay with Staphylococcus aureus, 10 µg/mL in the assay on Bacillus subtilis, 10 µg/mL in the assay with Pseudomonas aeruginosa and 3.9 µg/mL with Escherichia coli.
